Rows were chosen to be rich in hits. Some 3.4% of all compounds tested hit in one or more screens of this group.
MLL AF4-AF9 inh: blocks AF4 peptide binding to human AF9. P42568. AlphaScreen, biotin-AF4 peptide binding to FLAG-AF9. inhibition, % at 10 µM. hit rate 0.47% among 350,000;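 active = every replicate reaching a set inhibition limit, whatever the replicate mean, cut at about 25% in these data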;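 note: 0% = plate neutral control median and 100% = total signal loss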
Target sequence (P42568 whole entry, looked up): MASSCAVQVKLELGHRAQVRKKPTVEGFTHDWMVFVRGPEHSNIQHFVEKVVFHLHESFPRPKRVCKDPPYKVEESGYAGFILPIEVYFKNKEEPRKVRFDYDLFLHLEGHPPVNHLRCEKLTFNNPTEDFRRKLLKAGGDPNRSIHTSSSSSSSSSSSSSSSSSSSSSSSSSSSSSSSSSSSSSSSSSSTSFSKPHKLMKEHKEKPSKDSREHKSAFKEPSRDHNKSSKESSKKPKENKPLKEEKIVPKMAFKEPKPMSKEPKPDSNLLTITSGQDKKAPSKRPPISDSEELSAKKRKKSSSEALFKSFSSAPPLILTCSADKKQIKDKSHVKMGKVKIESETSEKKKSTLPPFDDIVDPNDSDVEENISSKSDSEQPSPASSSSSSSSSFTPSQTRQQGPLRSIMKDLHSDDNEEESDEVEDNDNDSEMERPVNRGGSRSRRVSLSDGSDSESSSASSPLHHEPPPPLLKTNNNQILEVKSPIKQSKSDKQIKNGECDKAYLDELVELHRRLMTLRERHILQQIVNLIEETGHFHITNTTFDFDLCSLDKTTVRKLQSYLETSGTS
SIRT5 inh: inhibitors of human sirtuin-5 desuccinylase. Purified SirT5, succinyl-peptide AMC, trypsin-coupled fluorescence. hit rate 1.1% among 330,000. inhibition, % at 15 µM. Q9NXA8; in the data active = inhibition above about 15%
Ecoli rRNA inh: inhibitors of bacterial rRNA selective over humanized ribosomes; hit rate 1.6% among 350,000; GFP signal change (wild-type ribosome), % (test concentration not listed); E. coli WT GFP vs humanized-ribosome RFP mutants, fluorescence, 24 h; active compounds read low; DMSO median 0, no signal -100;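 active = significant combined selectivity score with lowered wild-type GFP, culture density cut under 30%, mutant RFP and density less affected; inactive = any of these conditions unmet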
E-selectin induc: induces E-selectin expression in human endothelial cells. HUVEC E-selectin immunofluorescence imaging; normalized: neutral wells 0, TNF-alpha wells 100. activation, % at 7.58 µM. hit rate 0.37% among 260,000;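 active = mean E-selectin-positive cell signal at least 10% of the positive control, reached in at least 60% of replicates, without over 20% cell loss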
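Read-out basis: % PE-positive cells; Test system: HUVEC primary endothelial cells; Technique: immunofluorescence imaging; Dosing: single-point compound dose.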
ERAP1 HTS inh: inhibitors of human ERAP1 aminopeptidase. hit rate 0.15% among 340,000. AID 652197. Q9NZ08. inhibition, % at 10.7 µM. recombinant ERAP1, Leu-AMC fluorescence, 60 min;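 active = mean replicate inhibition of at least 30%, or all replicates individually reaching that 30% level; inactive = mean below 30% and not every replicate reaching it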;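 note: 0% = neutral control wells and 100% = L-leucinethiol positive control wells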
S100A4 inh HTS: inhibitors of human S100A4 binding to myosin IIA peptide. S100A4/TAMRA-MyoIIA peptide fluorescence polarization. P26447. hit rate 0.14% among 360,000. inhibition, % at 10.7 µM;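 active = mean inhibition of at least 70% across replicates, with every replicate also reaching that level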
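Assay system: human S100A4 monomer with TAMRA-labelled myosin IIA peptide / Buffer or medium: Calcium-containing HEPES buffer, pH 7.2 / Reagent: TAMRA-labelled myosin IIA heavy-chain peptide probe, 5 nM / Compound: one dose per compound / Timing: polarization read 5 min after assay mix addition, stable 5–60 min / Benchmarks: neutral control DMSO, positive control TFP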
* hit, by the source's call; . = no result shown.

SMILES	MLL AF4-AF9 inh	SIRT5 inh	Ecoli rRNA inh	E-selectin induc	ERAP1 HTS inh	S100A4 inh HTS
Cc1ccc(Cc2c(-c3cccc(Br)c3)nc3c(Cl)cc(C(F)(F)F)cn23)cc1	-2	25*	8	4	.	-14
CS(=O)(=O)N1CCN(c2ccccc2NC(=S)NC(=O)c2ccco2)CC1	2	-1	-28*	0	0	0
Cc1noc(/C=C/N(C)C)c1S(=O)(=O)N1CCCC(C(=O)N2CCCCC2)C1 (centres undefined)	0	17*	-2	0	9	-4
CCOc1ccc2nc(N3CCCCCC3)sc2c1	-2	-10	-32*	.	4	-1
Cc1cccc(NC(=O)c2cc(C)nc3ccccc23)c1	-1	-1	2	61*	-3	1
CC(=O)N1[C@@H]2c3ccc(/C=C/c4ccccc4)c(=O)n3C[C@H]1[C@H](CO)[C@H]2C(=O)N(C)C	-1	-99	0	2	91*	1
Nc1c(C(=O)Nc2ccccc2)sc2ncc([N+](=O)[O-])cc12	1	-1	23	0	0	-1
COC(=O)C1=CN(C(C)c2ccccc2)C=C(C(=O)OC)C1c1cc(OC)c(OC)c(OC)c1 (centres undefined)	-23	-13	-22*	0	-28	-2
COc1cccc(S(=O)(=O)Nc2ccc3c(c2)[C@H]2C[C@@H](CC(=O)NCCc4ccccc4)O[C@H](CO)[C@H]2O3)c1	0	-1	-5	0	3	42
CCCCCNC(=O)C(c1cc2ccccc2o1)n1c(=O)c(-c2cc3ccccc3[nH]2)nc2ccccc21 (centres undefined)	-20	-1	12	2	.	-2
O=C(N[C@H]1CC[C@@H](CCn2cc(C3CCCCC3)nn2)O[C@H]1CO)c1cccnc1	0	2	0	0	0	8
Cc1noc(C)c1NC(=O)Nc1ccc2c(c1)C(=O)N([C@@H](C)CO)C[C@@H](C)[C@H](CN(C)Cc1ccc(Oc3ccccc3)cc1)O2	10	-2	2	1	0	-16
CCOc1cc(/C=N/NC(=O)c2ccccc2OCc2ccc(F)cc2)ccc1O	5	-4	-21*	.	1	3
C[C@H]1CN([C@@H](C)CO)C(=O)CCCn2cc(nn2)CO[C@@H]1CN(C)Cc1ccncc1	-3	-1	4	0	2	-2
O=C(C[C@H]1CC[C@@H](NC(=O)Nc2cc(F)ccc2F)[C@@H](CO)O1)Nc1ccc(-c2ccccc2)cc1	-13	1	-7	2	3	5
C[C@@H]1CN([C@H](C)CO)C(=O)c2cc(-c3cncnc3)cnc2O[C@H]1CN(C)C(=O)Cc1ccccc1	-1	6	3	0	-4	-8
Cc1cc(C)c2nc(N3CCN(C(=O)c4cccs4)CC3)sc2c1	-11	1	-10	.	-4	-9
C[C@H]1CN([C@@H](C)CO)C(=O)c2cc(C#CC3(O)CCCC3)cnc2O[C@@H]1CN(C)C(=O)C1CCOCC1	-5	-10	0	0	1	-1
CC1=C(C(=O)N2CCOCC2)CC(CC(=O)NCC2CCCCC2)C(=O)N1CCC1=CCCCC1 (centres undefined)	-1	23*	-5	1	-3	-4
O=C(NC[C@@H]1CC[C@@H]2[C@@H](CN2S(=O)(=O)c2ccccc2[N+](=O)[O-])O1)C1CCOCC1	28*	-3	.	.	11	-4

Screening data from PubChem BioAssay.
